Data published in ChEMBL document CHEMBL1132997, “Bis(phenazine-1-carboxamides): structure-activity relationships for a new class of dual topoisomerase I/II-directed anticancer drugs” (J Med Chem, 2000).
pIC50: −log10 of the molar value.

Legend:
[1] = test system: Lewis lung carcinoma cell line; assay: Inhibitory activity against Murine Lewis lung carcinoma cells; type: functional, cell-based; conditions: Mus musculus
Outline: (§1)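 Growth inhibition in microculture with drug present throughout. Seeding was 4.5 × 10³ P388, 10³ Lewis lung or 3.75 × 10³ wild-type Jurkat cells per well. Exposure was 3 days for P388 and 4 days for the others. IC50 (nM) is the drug concentration reducing cell number to 50% of control cultures. Each value averages at least two independent duplicate determinations; CV 15–22%.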

P388 = assay: Inhibitory activity against Murine P388 leukemia cells; type: functional, cell-based; conditions: Mus musculus; outline: as §1
Jurkat = assay: Inhibitory activity against wild-type human Jurkat leukemia cells; type: functional, cell-based; outline: as §1
CAKI-1 = assay: 50% inhibition of cell growth against CAK1 cell line; type: functional; conditions: Homo sapiens
Outline: (§2)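 Tested in the NCI human tumour cell line panel. GI50 (nM) is the drug concentration inhibiting cell growth to 50% of controls. The panel mean ("Mid") is the average GI50 over the whole cell line panel.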

HCT-116 = assay: 50% inhibition of cell growth against HCT116 cell line; type: functional; conditions: Homo sapiens; outline: as §2
HT-29 = assay: 50% inhibition of cell growth against HT-29 cell line; type: functional; conditions: Homo sapiens; outline: as §2
NCI/ADR-RES = assay: 50% inhibition of cell growth against NCI/ADRcell line; type: functional; conditions: Homo sapiens; outline: as §2
SK-OV-3 = assay: 50% inhibition of cell growth against SKOV-3 cell line; type: functional; conditions: Homo sapiens; outline: as §2
MCF7 = assay: 50% inhibition of cell growth against MCF-7 cell line; type: functional; conditions: Homo sapiens; outline: as §2
[2] = The average concentration resulting in inhibition of cell growth to 50% whole cell line panel; type: functional; outline: as §2

| SMILES | pIC50 [1] | pIC50 (P388) | pIC50 (Jurkat) | GI50 (CAKI-1) [nM] | GI50 (HCT-116) [nM] | GI50 (HT-29) [nM] | GI50 (NCI/ADR-RES) [nM] | GI50 (SK-OV-3) [nM] | GI50 (MCF7) [nM] | GI50 [2] [nM] |
| --- | --- | --- | --- | --- | --- | --- | --- | --- | --- | --- |
| CN(CCCNC(=O)c1cccc2nc3ccc4ccccc4c3nc12)CCCNC(=O)c1cccc2nc3ccc4ccccc4c3nc12 | 8.49 | 7.62 | 8.05 |  |  |  |  |  |  |  |
| CN(CCCNC(=O)c1cccc2nc3ccc(Cl)cc3nc12)CCCNC(=O)c1cccc2nc3ccc(Cl)cc3nc12 | 7.36 | 7.01 | 7.38 | 62 | < 10 | < 10 | 240 | 1880 | < 10 | 70 |
| Cc1ccc2nc3cccc(C(=O)NCCCN(C)CCCNC(=O)c4cccc5nc6ccc(C)cc6nc45)c3nc2c1 | 6.97 | 6.16 | 6.83 | 240 | 325 | 90 | 1570 | 11000 | 330 | 290 |
| Cc1ccc2nc3c(C(=O)NCCCN(C)CCCNC(=O)c4cccc5nc6cc(C)ccc6nc45)cccc3nc2c1 | 7.14 | 6.21 | 6.55 | 430 | 455 | 235 | 2660 | 5840 | 550 | 600 |
| Cc1ccc(Cl)c2nc3cccc(C(=O)NCCCN(C)CCCNC(=O)c4cccc5nc6c(Cl)ccc(C)c6nc45)c3nc12 | 8.28 | 7.54 | 8.01 | < 10 | < 10 | 40 | 50 | 2030 | < 10 | 50 |
| CN(CCCNC(=O)c1cccc2nc3ccccc3nc12)CCCNC(=O)c1cccc2nc3ccccc3nc12 | 6.97 | 6.28 | 6.76 | 225 | 16 | 44 | 1050 | 850 | 120 | 210 |
| Cc1ccc(C)c2nc3c(C(=O)NCCCN(C)CCCNC(=O)c4cccc5nc6c(C)ccc(C)c6nc45)cccc3nc12 | 8.28 | 7.59 | 7.68 | < 10 | < 10 | < 10 | 35 | 74 | < 10 | 34 |
| Cc1cccc2nc3c(C(=O)NCCCN(C)CCCNC(=O)c4cccc5nc6c(C)cccc6nc45)cccc3nc12 | 7.34 | 6.23 | 6.76 | 370 | 63 | 270 | 920 | 12000 | 480 | 740 |
| Cc1ccc(C(=O)NCCCN(C)CCCNC(=O)c2ccc(C)c3nc4ccccc4nc23)c2nc3ccccc3nc12 | 7.59 | 6.43 | 6.99 |  |  |  |  |  |  |  |
| CN(CCCNC(=O)c1c(Cl)ccc2nc3ccccc3nc12)CCCNC(=O)c1c(Cl)ccc2nc3ccccc3nc12 | 5.08 | 4.92 | 5.63 | 34000 | 285 | 135 | > 100000 | 88000 | 4070 | 5750 |
| Cc1cc(C(=O)NCCCN(C)CCCNC(=O)c2cc(C)cc3nc4ccccc4nc23)c2nc3ccccc3nc2c1 | 7.32 | 6.33 | 6.68 | 170 | 470 | 130 | 5730 | 12000 | 310 | 725 |
| CN(CCCNC(=O)c1cccc2nc3cccc(N(C)C)c3nc12)CCCNC(=O)c1cccc2nc3cccc(N(C)C)c3nc12 | 6.51 | 5.64 | 6.16 | 2910 | 430 | 530 | 11000 | 10000 | 1820 | 2510 |
| CN(CCCNC(=O)c1cccc2nc3cc(Cl)ccc3nc12)CCCNC(=O)c1cccc2nc3cc(Cl)ccc3nc12 | 7.08 | 5.53 | 6.60 | 530 | 35 | 80 | 1140 | 1960 | 330 | 560 |
| CN(CCCNC(=O)c1cccc2nc3cccc(Oc4ccccc4)c3nc12)CCCNC(=O)c1cccc2nc3cccc(Oc4ccccc4)c3nc12 | 5.88 | 5.46 | 5.90 | 5360 | 1770 | 1790 | 1630 | 11000 | 3480 | 3160 |
| COc1ccc2nc3cccc(C(=O)NCCCN(C)CCCNC(=O)c4cccc5nc6ccc(OC)cc6nc45)c3nc2c1 | 7.62 | 7.12 | 7.52 | 82 | < 10 | < 10 | 1210 | 800 | < 10 | 72 |
| CN(CCCNC(=O)c1cccc2nc3cccc(F)c3nc12)CCCNC(=O)c1cccc2nc3cccc(F)c3nc12 | 6.92 | 6.53 | 6.75 | 1730 | 225 | 400 | 7450 | 14000 | 460 | 1320 |
| CN(CCCNC(=O)c1cccc2nc3cccc(Cl)c3nc12)CCCNC(=O)c1cccc2nc3cccc(Cl)c3nc12 | 8.06 | 7.41 | 7.85 | 15 | < 10 | 70 | 350 | 790 | 35 | 93 |
| CN(CCCNC(=O)c1cc(Cl)cc2nc3ccccc3nc12)CCCNC(=O)c1cc(Cl)cc2nc3ccccc3nc12 | 7.92 | 6.69 | 7.13 | 1170 | 18 | < 10 | 125 | 1460 | 110 | 180 |
| CN(CCCNC(=O)c1cccc2nc3c(ccc4ccccc43)nc12)CCCNC(=O)c1cccc2nc3c(ccc4ccccc43)nc12 | 6.39 | 6.35 | 6.54 |  |  |  |  |  |  |  |
| CN(CCCNC(=O)c1cccc2nc3c(Cl)cccc3nc12)CCCNC(=O)c1cccc2nc3c(Cl)cccc3nc12 | 6.82 | 5.11 | 6.68 |  |  |  |  |  |  |  |
| Cc1cccc2nc3cccc(C(=O)NCCCN(C)CCCNC(=O)c4cccc5nc6cccc(C)c6nc45)c3nc12 | 8.80 | 7.82 | 8.24 | < 10 | < 10 | < 10 | 19 | 220 | < 10 | 20 |
